Bioassay records (PubChem BioAssay)
KCC2 mod – modulates chloride dependent transport by human KCC2 | B-score of Tl+ flux slope (higher = more flux/activation; lower = inhibition) at 10 µM | KCC2 cells, thallium flux FluoZin-2 fluorescence | AID 1456 | 2.2% of 190,000 active;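 active = thallium flux slope and its plate-corrected score both differing from the plate sample mean at a set confidence after two filtering rounds, in either direction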;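 note: slope of fluorescence scaled to starting intensity during 10 to 20 s after thallium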
KCNQ1 inh – human KCNQ1 channel inhibition; P51787; CHO-K1 KCNQ1, FluxOR thallium flux fluorescence; stronger effect = higher value; B-score at 10 µM; 1.3% of 310,000 active;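 active = compounds whose thallium flux B-score, printed positive for inhibition, exceeds three library SD while starting fluorescence stays within three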;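 note: channel opened by potassium depolarization with thallium stimulus after 20 min compound exposure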
KCNK3 block – human KCNK3 channel inhibition, primary screen. O14649. CHO-KCNK3 thallium flux, FluxOR fluorescence; stronger effect = lower value. B-score at 10 µM. 0.84% of 340,000 active. AID 602410;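 active = B-score under library mean minus 4 SD, starting fluorescence ratio at most library mean plus 5 SD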;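 note: more negative B-score means stronger inhibition of thallium flux through KCNK3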
KCNK9 block – human KCNK9 channel inhibition. AID 488922. 1.2% of 310,000 active. HEK293 KCNK9, FluxOR thallium flux fluorescence; stronger effect = lower value. B-score at 10 µM;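 active = ratio B-score over 3 SD below the library mean, with starting fluorescence within 5 SD of its mean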;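 note: negative B-score means less thallium flux so channel inhibition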
hERG rescue – shields human hERG channel from block by proarrhythmic agents | AID 1511 | CHO-hERG, FluxOR thallium flux, dofetilide IC70 present | Q12809 | activation (rescue from dofetilide block), less the hit threshold, % at 10 µM | 0.51% of 310,000 active;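 active = activation above the mean of controls blocked by dofetilide plus 5 SD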;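 note: thallium influx through hERG after potassium depolarization seen as dye fluorescence rise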
Target sequence (Q12809 whole entry, looked up): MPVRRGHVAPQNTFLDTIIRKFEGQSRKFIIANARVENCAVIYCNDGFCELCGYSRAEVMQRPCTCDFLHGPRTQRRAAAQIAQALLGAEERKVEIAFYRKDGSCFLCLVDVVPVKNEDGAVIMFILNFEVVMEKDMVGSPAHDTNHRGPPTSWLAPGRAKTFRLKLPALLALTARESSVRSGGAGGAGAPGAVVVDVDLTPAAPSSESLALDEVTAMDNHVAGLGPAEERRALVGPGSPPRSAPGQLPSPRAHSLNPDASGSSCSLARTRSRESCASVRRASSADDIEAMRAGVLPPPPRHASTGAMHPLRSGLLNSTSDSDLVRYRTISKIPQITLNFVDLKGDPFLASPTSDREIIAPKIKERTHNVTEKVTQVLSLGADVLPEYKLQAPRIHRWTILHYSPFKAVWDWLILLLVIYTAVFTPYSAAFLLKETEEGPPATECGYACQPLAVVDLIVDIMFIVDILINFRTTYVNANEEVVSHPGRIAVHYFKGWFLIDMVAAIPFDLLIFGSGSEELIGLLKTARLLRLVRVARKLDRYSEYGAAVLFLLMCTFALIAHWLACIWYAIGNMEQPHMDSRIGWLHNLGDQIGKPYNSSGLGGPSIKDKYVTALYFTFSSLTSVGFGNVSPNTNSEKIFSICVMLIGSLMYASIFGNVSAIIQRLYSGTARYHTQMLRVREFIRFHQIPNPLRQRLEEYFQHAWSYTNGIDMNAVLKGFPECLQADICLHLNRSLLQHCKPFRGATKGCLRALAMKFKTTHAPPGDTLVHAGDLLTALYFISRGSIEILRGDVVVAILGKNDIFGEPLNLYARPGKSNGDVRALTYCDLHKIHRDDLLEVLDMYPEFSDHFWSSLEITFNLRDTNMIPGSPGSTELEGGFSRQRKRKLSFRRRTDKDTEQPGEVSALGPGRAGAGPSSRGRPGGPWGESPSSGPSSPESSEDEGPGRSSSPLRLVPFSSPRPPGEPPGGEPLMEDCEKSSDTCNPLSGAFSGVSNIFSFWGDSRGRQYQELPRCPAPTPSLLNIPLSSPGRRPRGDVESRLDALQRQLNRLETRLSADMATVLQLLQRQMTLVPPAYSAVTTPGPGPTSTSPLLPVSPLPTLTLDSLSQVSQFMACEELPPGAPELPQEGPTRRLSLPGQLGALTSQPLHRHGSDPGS
KCNQ1 act – human KCNQ1 channel potentiation or activation | 0.35% of 310,000 active | P51787 | B-score at 10 µM | CHO-K1 KCNQ1, thallium flux FluxOR fluorescence; stronger effect = higher value;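 active = fluorescence ratio B-score, a plate-corrected score, at least three library SD, with initial intensity B-score within 5 SD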
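Test system: CHO-K1 cells stably expressing KCNQ1 / Medium: assay buffer / Also added: depolarizing K+/Tl+ stimulus, K2SO4 and Tl2SO4 each 12.5 mM in 5x stock / Incubation: 90 min dye loading and 20 min compound exposure, both at room temperature / Signal: thallium influx via FluxOR fluorescence, kinetic imaging / Evaluation: B score of baseline-normalized fluorescence ratio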
KCC2 sec1 – confirmation of human KCC2 transport modulators; shares compounds with KCC2 mod; HEK293-KCC2, thallium flux, FluoZin2 fluorescence; stronger effect = higher value; normalised thallium flux (F/F0 slope) at 10 µM; 15% of 3,700 active; AID 1713;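 active = thallium flux slope above the same plate's solvent-only control mean plus 3 SD; inconclusive = the two replicate wells disagree; inactive = no significant difference from solvent-only control wells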
KCC2 bumet counter – thallium flux despite bumetanide block in KCC2 cells, secondary assay 3 | shares compounds with KCC2 mod | HEK293-KCC2 + bumetanide/ouabain, thallium flux FluoZin2; stronger effect = higher value | normalized thallium flux at 10 µM | 49% of 3,700 active | AID 1714;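 active = thallium entry rate above the same plate's blocked-transporter control wells by more than 3 SD; inconclusive = the two repeat wells disagree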;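 note: raw slope of fluorescence over initial fluorescence between 10 and 20 s after thallium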
KCC2 sec2 – KCC2 (human) modulation, second secondary assay. normalized thallium flux at 10 µM. shares compounds with KCC2 mod. 23% of 3,700 active. HEK293-KCC2, thallium flux FluoZin2 fluorescence; actives lie on both sides; F/F0 rise rate, 10–20 s post-thallium;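 active = thallium flux slope more than 3 SD above or below the plate's solvent-only control mean, mostly below; inconclusive = the two repeat wells disagreed; inactive = no significant shift from solvent-only controls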
HEK counter1 – counter-screen for KCC2 modulators: effect in parental HEK293 cells; shares compounds with KCC2 mod; thallium flux rate (normalised fluorescence) at 10 µM; 46% of 3,700 active; thallium flux FluoZin2, ouabain; baseline-ratio fluorescence slope, 10–20 s after thallium;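 active = thallium flux rate significantly above the same plate's solvent-only control wells, beyond their mean plus 3 SD; inconclusive = the two replicate wells gave conflicting results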
KCC2 retest ouab – confirmation of human KCC2 modulators with ouabain | shares compounds with KCC2 mod | HEK293-KCC2, thallium flux FluoZin2 fluorescence; bidirectional: low = inhibitor, high = activator | raw Tl+ flux slope (below DMSO = inhibition, above = activation) at 10 µM | 48% of 3,700 active;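 active = thallium flux slope beyond 3 SD from same-plate DMSO control mean in most replicates, usually higher, sometimes lower; inconclusive = repeat tests gave conflicting results; inactive = no significant difference from controls in most replicates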;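 note: slope of initial-normalized fluorescence between seconds 10 and 20 after thallium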
HEK293 Tl flux2 – parental HEK flux effect, counter-screen 2; shares compounds with KCC2 mod; HEK293 parental, thallium flux FluoZin-2 fluorescence slope; thallium flux slope at 10 µM; 33% of 3,700 active;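 active = thallium flux slope above the same plate's solvent-control mean plus 3 SD in both duplicate wells; inconclusive = duplicate wells that disagreed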;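 note: run without ouabain in cells lacking the KCC2 cotransporter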
Each line names hits and unclear results; the compound was inactive in the other large screens (follow-up assays come after a bar, where shown). Hits are enriched below; roughly 4.1% of the tested compounds scored in any of these assays.

O=C(Cn1cnc([N+](=O)[O-])c1)Nc1cc(Oc2ccc(Cl)cc2Cl)cc([N+](=O)[O-])c1	KCNQ1 inh 8
O=C(c1ccncc1)N1CCN(S(=O)(=O)c2ccccc2Br)CC1	none (no result: KCC2 mod, KCNQ1 inh, KCNK9 block, hERG rescue, KCNQ1 act)
C=CCNC(=O)c1c[nH]c2ccc(S(=O)(=O)N(C)c3ccc(OCC)cc3)cc2c1=O	none (no result: KCC2 mod)
S=c1[nH]nc(-c2cccnc2)n1/N=C/c1ccc(Br)s1	KCC2 mod 23 | KCC2 sec1 inactive | KCC2 bumet counter 0.0546 | KCC2 sec2 inactive | HEK counter1 0.0106 | KCC2 retest ouab inactive | HEK293 Tl flux2 0.0115
Cc1ccc(-c2nc(CS(=O)CC(=O)N3CCN(c4ccccc4)CC3)c(C)o2)cc1 (configuration not stated)	none (no result: KCC2 mod)
COc1cccc(/C=N/NC(=O)c2c(C)nc3ccc(Br)cn23)c1O	KCC2 mod -3.37 | KCC2 sec1 inactive | KCC2 bumet counter inactive | KCC2 sec2 inactive | HEK counter1 inactive | KCC2 retest ouab 0.0158 | HEK293 Tl flux2 inactive
O=C(Cc1coc2cc(O)ccc12)N1CCN(S(=O)(=O)c2ccc(Br)cc2)CC1	none (no result: KCC2 mod, KCNQ1 inh, KCNK9 block, hERG rescue, KCNQ1 act)
c1ccc(CC2CCN(c3nnnn3-c3ccccc3)CC2)cc1	none (no result: KCC2 mod) | KCC2 sec1 inactive | KCC2 bumet counter inactive | KCC2 sec2 inactive | HEK counter1 inconclusive | KCC2 retest ouab 0.0163 | HEK293 Tl flux2 inactive
COc1ccc(-c2nnc(NC(=O)c3cc(Cl)ccc3Cl)o2)cc1	KCC2 mod 23 | KCC2 sec1 inactive | KCC2 bumet counter 0.055 | KCC2 sec2 0.044 | HEK counter1 0.039 | KCC2 retest ouab 0.05 | HEK293 Tl flux2 0.031
COc1cccc(Nc2n[nH]c(=S)s2)c1	KCC2 mod -6.8 | KCC2 sec1 inactive | KCC2 bumet counter inactive | KCC2 sec2 0.021 | HEK counter1 inactive | KCC2 retest ouab 0.011 | HEK293 Tl flux2 inactive
Cc1cc(=O)n(Cc2ccc(OC(C)C)cc2)c(=S)[nH]1	none (no result: KCC2 mod) | KCC2 sec1 inconclusive | KCC2 bumet counter 0.015 | KCC2 sec2 inactive | HEK counter1 0.016 | KCC2 retest ouab inconclusive | HEK293 Tl flux2 inactive
COc1ccc(C(C#N)=C2C=CC(=NO)C(C)=C2Cl)cc1	none (no result: KCC2 mod, KCNQ1 inh, KCNK9 block, hERG rescue, KCNQ1 act)
COc1ccc(/C=N/NC(=S)SC)cc1OC	KCC2 mod 38.1 | KCC2 sec1 inconclusive | KCC2 bumet counter 0.0764 | KCC2 sec2 0.0629 | HEK counter1 0.0535 | KCC2 retest ouab 0.0725 | HEK293 Tl flux2 0.0553
Cc1nn(-c2ccccc2)nc1C(=O)NNC(=O)c1cccc2ccccc12	KCC2 mod 68.9, KCNQ1 act 15 | KCC2 sec1 0.0238 | KCC2 bumet counter 0.154 | KCC2 sec2 inactive | HEK counter1 0.0746 | KCC2 retest ouab 0.0996 | HEK293 Tl flux2 0.0243
O=S(=O)(NC1CCCC1)c1cccc(S(=O)(=O)N2CCC(n3nnc4ccccc43)CC2)c1	none (no result: KCC2 mod) | KCC2 sec1 inactive | KCC2 bumet counter inactive | KCC2 sec2 inconclusive | HEK counter1 inactive | KCC2 retest ouab inactive | HEK293 Tl flux2 inactive
CCC1(CC)Cc2ccccc2C(=O)N1	none
O=C(Nc1ccc(Cl)c(Cl)c1)N(CCCN1CCOCC1)Cc1cccs1	KCC2 mod -3.01 | KCC2 sec1 inactive | KCC2 bumet counter inactive | KCC2 sec2 inactive | HEK counter1 inactive | KCC2 retest ouab inactive | HEK293 Tl flux2 inactive
O=C(COc1ccc(F)cc1)N1c2ccccc2CCc2ccccc21	none
COc1cccc(N2CCN(C3CCCC(C)C3)CC2)c1 (configuration not stated)	none
COc1cccc(CNC(=O)Cn2cccc2)c1	KCC2 mod 9.6 | KCC2 sec1 inactive | KCC2 bumet counter inactive | KCC2 sec2 inactive | HEK counter1 inactive | KCC2 retest ouab inactive | HEK293 Tl flux2 inactive
Cc1ccc(OCCNC(=O)c2ccccc2OCc2c(C)noc2C)cc1	none (no result: KCC2 mod, KCNQ1 inh, KCNK9 block, hERG rescue, KCNQ1 act)
COc1ccc(C2=NNC(c3cc(Cl)cc4c3OCOC4)C2)c(O)c1 (configuration not stated)	none (no result: KCNK3 block)
CCn1cc(C2=NCCO2)c2ccccc21	none
COc1cc(CC(=O)Nc2ccc(S(=O)(=O)Nc3ncccn3)cc2)cc(OC)c1OC	KCC2 mod -4.02 | KCC2 sec1 inactive | KCC2 bumet counter inactive | KCC2 sec2 inactive | HEK counter1 0.00954 | KCC2 retest ouab inactive | HEK293 Tl flux2 inactive
COc1cc2c3c(c1)c(N=NC(N)=S)c(O)n3C(C)(C)C=C2C	KCC2 mod 20.7 | KCC2 sec1 inconclusive | KCC2 bumet counter 0.026 | KCC2 sec2 inactive | HEK counter1 0.017 | KCC2 retest ouab inconclusive | HEK293 Tl flux2 0.0142
O=C(Oc1c(-c2ccccc2)oc2ccccc2c1=O)c1ccccc1	none (no result: KCC2 mod) | KCC2 sec1 0.014 | KCC2 bumet counter 0.068 | KCC2 sec2 inactive | HEK counter1 inconclusive | KCC2 retest ouab 0.055 | HEK293 Tl flux2 inconclusive
COC(=O)C=CC(=NNc1ccccc1)c1ccccc1	none (no result: KCC2 mod, KCNQ1 inh, KCNK9 block, hERG rescue, KCNQ1 act)
CCOc1ccccc1NC(=O)C(NCCN(C)C)c1ccccc1 (configuration not stated)	none
Cc1ccc(Nc2nnc(SCC(=O)Nc3ncc(C(F)(F)F)cc3Cl)s2)cc1	none
COC(=O)c1cnn(-c2ccccc2)c1/C=N/NC(=S)Nc1ccccc1	KCC2 mod 9.21 | KCC2 sec1 inactive | KCC2 bumet counter 0.0191 | KCC2 sec2 inactive | HEK counter1 0.0119 | KCC2 retest ouab 0.0293 | HEK293 Tl flux2 inactive
CC(C)CCNC(=O)CN1N=C(c2ccc(Cl)cc2)CCC1=O	none (no result: KCC2 mod)
CCCCNC(=O)c1onc(CSc2cc(C)cc(C)c2)c1C(=O)O	none
CN(C)C(=S)NC(=O)C12CC3CC(C)(CC(C)(C3)C1)C2	KCC2 mod 16.8 | KCC2 sec1 inconclusive | KCC2 bumet counter 0.0386 | KCC2 sec2 inactive | HEK counter1 0.0161 | KCC2 retest ouab 0.0251 | HEK293 Tl flux2 0.0197
